Assay: Toxicity liver stage against HepG2, at 10uM
Assay type: cell-based
Set-up: test concentration 10 uM, cell line HepG2-A16-CD81EGFP
Details: human, HepG2-A16-CD81EGFP cells; read-out: INHIBITION
In short: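 Uninfected HepG2-A16-CD81EGFP cells, 3 × 10^3 per well, 1536-well, plated on prespotted compound at 10 μM final, parasite-free screening media added to match infected plates; puromycin 10 μM positive, DMSO 0.5% negative; run in parallel with 48 h PbLuc assay at 37 °C, 5% CO2; viability by CellTiter-Glo luminescence, normalized to controls.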

| SMILES | cytotoxicity at 10 µM [%] |
| --- | --- |
| O=C(NCc1ccc(Cl)cc1)[C@@H]1Cc2[nH]cnc2CN1CC1CC1 | 3.67 |
| Fc1ccc(-c2cnc(C3CCNCC3)cn2)cc1 | -7.14 |
| COC(=O)C1(C)CCN(C(=O)NCCc2c(C)[nH]c3ccccc23)C1 (configuration not stated) | 0.807 |
| CC(C)(C)OC(=O)N1CCCN1C(=O)c1cccc(F)c1F | -10.3 |
| CC[C@H]1N(CC2CCOCC2)CCC[C@]12CCC(=O)N2 | 8.71 |
| C=C(C)CNC1CCCN(Cc2noc(C3CC3)n2)C1 (configuration not stated) | -4.56 |
| CN(C)c1nccc(C2CN(c3ccccc3)CCO2)n1 (configuration not stated) | -2.4 |
| CNS(=O)(=O)c1ccc(C(=O)NC2CCOc3ccccc32)o1 (configuration not stated) | -9.26 |
| COCC(=O)NCCSCCOc1cccc(Br)c1 | -9.2 |
| Cc1cc2c(=O)n3c(nc2s1)CCN(C(=O)c1c(C)noc1C)CC3 | 17.7 |
| CN1CCN(C2CCN(CCOc3ccc(C#N)cc3)CC2)C1=O | -1.03 |
| O=c1n(Cc2ccccn2)nc(C2CCNCC2)n1Cc1ccccc1 | 2.69 |
| Cc1nc(C2CCN(c3ccccc3)CC2)no1 | -28.4 |
| CC(c1ncc(-c2ccccc2)o1)N1CCN(C(=O)N(C)C)CC1 (configuration not stated) | -12.1 |
| Cn1ccnc1CNc1ccc(F)c(N2CCCS2(=O)=O)c1 | -1.45 |
| COc1ccc2nc(C[C@@H]3C[C@@H](C(C)C)[C@H](CN)C=C3C)[nH]c2n1 | 3.38 |
| CC(C)NC(=O)CN1CCSC2(CCCCC2)C1 | -13.7 |
| CCC(NC(=O)c1cccc2[nH]ccc12)C(=O)N1CCOCC1 (configuration not stated) | -4.1 |
| O=C(NC1CC1)c1cc(C2CCCN(Cc3ccccn3)C2)no1 (configuration not stated) | -31.9 |
| Cc1cccc(CN2C(=O)CCC23CCNCC3)n1 | 0.758 |
| Cc1ccc(-c2cc(N)c(=O)n(CC(=O)NCC3CC3)n2)s1 | 10.3 |
| NC(=O)NCC(=O)N1CCC(c2cc(-c3ccccc3Cl)n[nH]2)CC1 | -0.208 |
| NC(=O)C1CCN(Cn2nc(-c3ccc(F)cc3)oc2=O)CC1 | -19.6 |

| SMILES | cytotoxicity at 10 µM [%] |
| --- | --- |
| Cc1cnn(CC2CCCN2Cc2nc3ccccc3c(=O)[nH]2)c1 (configuration not stated) | -4.82 |
| Cc1[nH]nc(CCC(=O)NCC2COc3ccccc3C2)c1C (configuration not stated) | -43.4 |
| COC(=O)c1cccc(C(=O)N2CCCC(n3cncn3)C2)c1 (configuration not stated) | -6.48 |
| COc1ccc(C)cc1C(=O)N1C[C@@H](CN(C)CCO)[C@@H](CO)C1 | -0.828 |
| O=C(N[C@@H]1CN(Cc2cccs2)[C@@H]2CCCO[C@@H]21)c1cscn1 | -4.6 |
| CS(=O)(=O)NCC1CCCCN1Cc1ccccc1C#N (configuration not stated) | -11.5 |
| c1nc2c(c(C3CC3)n1)CCN(CC1CCOC1)CC2 (configuration not stated) | 1.26 |
| COc1cc(N2CC[C@H]3O[C@@H](C(=O)NC4CCCC4)CC[C@H]32)ncn1 | 13.2 |
| Cn1cnnc1C1CCCN(C(=O)NCCn2ccnc2)C1 (configuration not stated) | -2.74 |
| Cc1cnc2c(S(=O)(=O)NC3CCS(=O)(=O)C3)cccc2c1 (configuration not stated) | -2.28 |
| Cc1csc(CNC(=O)N(C)Cc2ccncc2)n1 | -10.8 |
| Cc1cc(C(=O)NCc2ccc(-c3n[nH]cc3C(=O)N(C)C)cc2)on1 | 4.29 |
| COc1cccc2c1OCC(CNc1cc(N)nc(SC)n1)C2 (configuration not stated) | 3.37 |
| CN(C)CCn1c2c(ccc1=O)CCN(Cc1cnn(C)c1)CC2 | -2.65 |
| CS(=O)(=O)N1CC2(CCN(C3COC3)C2)Cc2ccccc21 (configuration not stated) | 11.9 |
| O=C(O)c1c(-c2ccncc2)ncc2c1CCN(Cc1ccco1)C2 | -3.6 |
| COC(=O)CC(c1cccnc1)c1oc(C)cc(=O)c1O (configuration not stated) | -0.191 |
| Cc1ncc2c(n1)CN(CC(O)COc1ccc(C#N)cc1)CC2 (configuration not stated) | 7.45 |
| CCn1cc(C(=O)N2CCCC(c3nccs3)C2)cn1 (configuration not stated) | -4.19 |
| Cc1ncsc1C(=O)NCCn1nc2ccccn2c1=O | 0.00307 |
| CC(SCC(=O)NC(N)=O)c1ccc(Cl)cc1 (configuration not stated) | 4.86 |
| CC(C)c1nc(CN(C)C(=O)c2cn3ccsc3n2)cs1 | 8.35 |
| F[C@@H]1CN(CC2CC2)C[C@@H]1OCc1nc2ccccc2[nH]1 | -1.34 |

| SMILES | cytotoxicity at 10 µM [%] |
| --- | --- |
| Cc1nc(NC(=O)c2cccnc2N2CCOCC2)sc1C | -0.0261 |
| CCN(CC)C1COc2c(cc(Br)c(C)c2Br)C1=O (configuration not stated) | 5.77 |
| Cc1nn(C)c(Cl)c1C1CCCN1C(=O)c1ccc2nncn2c1 (configuration not stated) | -10.2 |
| CN1CCc2ncc(CNC(=O)c3cccn3C)n2CC1 | 1.27 |
| CCn1cncc1Cn1cccc(C(F)(F)F)c1=O | -20.7 |
| Cc1ncnc2c1CCN(c1ccccn1)CC2 | -157 |
| CC(=O)N(C)CC(=O)NCC1(c2c(F)cccc2F)CCCC1 | -3.86 |
| Nc1cc(N2CCCC2c2cnccn2)ncn1 (configuration not stated) | 0.153 |
| COc1ccc(C2(C(=O)NCc3c(C)ncc4c3CCNC4)CC2)cc1 | -50.7 |
| CC1CN(CC(=O)Nc2nccs2)CCN1Cc1nccn1C (configuration not stated) | -15.4 |
| CC1CCC(NC(=O)c2nn(C)cc2Br)CC1 (configuration not stated) | -3.76 |
| Cc1ccc(C(=O)NCc2ccc(N3CCCC(C(N)=O)C3)cc2)o1 (configuration not stated) | 0.742 |
| OC(CNC1CCOCC1)c1cccc(OCc2ccccc2)c1 (configuration not stated) | -10.3 |
| Cn1nc2c(cc1=O)CN(Cc1nc(C(C)(C)C)no1)CC2 | -2.86 |
| COC(=O)N1CCCC(C(=O)Nc2ccccc2CN2CCCC2)C1 (configuration not stated) | -9.07 |
| CC(C)c1cccc(NC(=O)N2CC(N(C)C)C2)c1 | 9.12 |
| Cc1cc(NC2CCC(=O)N(C)C2)n2nccc2n1 (configuration not stated) | -0.714 |
| COCCN1C[C@H]2CN(Cc3cccc(OC)c3)CCN2C1=O | 7.91 |
| CC(Nc1cccc(CN2CCOC2=O)c1)C(=O)N1CCNC1=O (configuration not stated) | -1.63 |
| CCc1nc(CN(C)C(=O)C2CC(=O)N(c3cccc(O)c3)C2)no1 (configuration not stated) | -10.2 |
| OC1(CN(Cc2cccnc2)C2CCCCC2)CNCCOC1 (configuration not stated) | -21 |
| CN(Cc1ccsc1)C(=O)CNC(=O)N1CCc2ccccc2C1 | -2.9 |
| CC(Cc1c(F)cccc1F)NC(=O)NCc1ncnn1C (configuration not stated) | 12.9 |

| SMILES | cytotoxicity at 10 µM [%] |
| --- | --- |
| CSCCC(C)(O)CNS(=O)(=O)Cc1cccc(C)c1 (configuration not stated) | 1.09 |
| CCn1ccnc1CN1CCCN(C(=O)c2cccn2C)CC1 | -8.93 |
| Cc1cccc(N2CCC3(CCCN(C(=O)c4cccnc4)C3)CC2)n1 | 3.77 |
| Cc1cnn(CC2CCCN2CC(=O)N(C)CCC#N)c1 (configuration not stated) | 7 |
| Cc1ccc2[nH]c(C(=O)N3CCC4(CC3)C(=O)NCCN4C)nc2c1 | 1.43 |
| COCCN1CCN(Cc2coc(-c3ccccc3Cl)n2)CC1 | -1.67 |
| O=C(O)c1ccnc(SCC(=O)c2ccccc2)c1 | -3.78 |
| CCCN(CC)Cc1ccc(C(=O)NCC2COCCO2)c(=O)[nH]1 (configuration not stated) | 4.78 |
| Fc1ccccc1Cc1noc(CN2CC[C@@H]3CCCC[C@H]3C2)n1 | -6.1 |
| O=C(Nc1cccc(C2SCCS2)c1)C1CCCN1c1nccs1 (configuration not stated) | -10.1 |
| O=C(NCc1cccnc1N1CCc2ccccc2C1)c1cc(=O)[nH][nH]1 | 6.99 |
| O=C(C1CCOCC1)N1C[C@@H]2CC[C@H]1CN(Cc1ccncc1)C2 | -11 |
| Cn1nccc1C(=O)NC(C)(C)c1noc(C(C)(C)C)n1 | 8.22 |
| NC(=O)CC1CCCCN1C(=O)c1ccc2cc[nH]c2c1 (configuration not stated) | -4.02 |
| CC(C)Nc1nc2c(c(NC3CC3)n1)CCN(C1CCOCC1)CC2 | 12.3 |
| Cc1cccc(CN2CCC3(CC2)CC(c2cccnc2)C(=O)N3C)n1 (configuration not stated) | 7.53 |
| CC(C)(C)Cc1noc2ncc(C(=O)N3CCCSCC3)cc12 | -20.5 |
| CS(=O)(=O)c1ccc(CC(=O)N2CCN3CCNC(=O)C3C2)cc1 (configuration not stated) | -3.34 |
| COc1cc(CN(C)C(=O)NCCC(=O)NC2CCCC2)ccc1SC | -8.9 |
| C[C@@H]1CN(S(=O)(=O)N2CCCCCC2)C[C@@]1(O)C1CCC1 | 17.6 |
| CC(C)CN(Cc1ccc(-n2cncn2)cc1)Cc1ccccn1 | 8.57 |
| CCc1cc(NCCCN(C)C2CCCC2)ncn1 | 1.75 |
| O=C(NCCCn1cncn1)c1ccc(-c2ccccc2)[nH]c1=O | -4.86 |

| SMILES | cytotoxicity at 10 µM [%] |
| --- | --- |
| CCCn1cc(CN2CCCC2c2nccc(CN(C)C)n2)cn1 (configuration not stated) | 19.7 |
| Cc1ccc(-c2nc(CN(Cc3ccco3)C3CCS(=O)(=O)C3)cs2)o1 (configuration not stated) | 10.3 |
| Cc1nc(C2CCCN(C(=O)Cn3ccccc3=O)C2)no1 (configuration not stated) | -9.37 |
| CCc1nc(CN(C)C(=O)NCc2cccc(NC(C)=O)c2)cs1 | -3.71 |
| CC(C)N(CC(N)=O)CC(=O)NCCc1c(F)cccc1F | -4.97 |
| O=C(NCC(=O)N1CC2(CCCC2)c2c(F)cccc21)C1CC1 | -3.47 |
| O=S1(=O)NCC2(CCN(Cc3ccncc3)CC2)Oc2ncccc21 | 5.97 |
| CC(C)(C)n1cc(C(=O)N2CCN(Cc3ccsc3)CC2)cn1 | -5.79 |
| CCCC(=O)N1CCCN(C(=O)Nc2ccc(C)s2)CC1 | -1.24 |
| O=C(c1ccc(C2CCCO2)s1)N1Cc2ccccc2C1 (configuration not stated) | -13.4 |
| O=C(c1cnn2c(-c3ccco3)ccnc12)N1CCCCCC1 | 14.4 |
| Cc1ccc2cc(C(=O)N3CCCN(C)CC3)ccc2n1 | -54.3 |
| O=C(CCC(=O)Nc1ccccc1)NCC(=O)c1ccc(F)cc1F | -0.493 |
| CS(=O)(=O)NC1CCN(C(=O)COCc2ccccc2)CC1 | -8.61 |
| CCn1ccnc1CN1C[C@@H](CN2CCCC2)[C@@H](CO)C1 | -9.96 |
| COc1cc(C)c(-c2ccc(F)c3c2OC(CN)C3)cc1C (configuration not stated) | 20.3 |
| COc1ccc(CN2CCOCC3(CCN(C4CCOCC4)C3)C2)cc1 (configuration not stated) | 0.466 |
| CN(C)CCN1C(=O)CCCC12CCCN(Cc1cccs1)C2 (configuration not stated) | 0.199 |
| C[C@@H](NC(=O)c1cccnc1)c1onc(-c2ccccc2)c1C(=O)O | 10.1 |
| Cc1nnc(C2Cc3ccccc3CN2Cc2nc(C(C)C)no2)o1 (configuration not stated) | -22 |

From ChEMBL document CHEMBL4513216, “Probing the Open Global Health Chemical Diversity Library for Multistage-Active Starting Points for Next-Generation Antimalarials” (ACS Infect Dis, 2020)
